Experiments:
Cholinesterase = Cholinesterase (Homo sapiens, UniProt P06276); assay: Inhibition of human BuChE preincubated for 20 mins before substrate addition by Ellman's method
How it was run: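 Ellman assay using BuChE from human serum at 0.02 unit/mL in 0.1 M potassium phosphate pH 8.0 with 340 µM DTNB. Compound and enzyme preincubated 20 min at 37 °C, then 550 µM butyrylthiocholine iodide added. Blank lacks enzyme. Five concentrations chosen to give 20–80% inhibition, each in triplicate. IC50 read graphically from log concentration vs % inhibition. Mean of two independent measurements.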

Homo sapiens = species: Homo sapiens; assay: Selectivity ratio of IC50 for human BuChE to human recombinant AChE
How it was run: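 Ellman assay in 0.1 M potassium phosphate pH 8.0 with 340 µM DTNB, enzyme at 0.02 unit/mL: human recombinant AChE with 550 µM acetylthiocholine, serum-derived human BuChE with 550 µM butyrylthiocholine. Compounds preincubated with enzyme 20 min at 37 °C. IC50 from five-point curves run in triplicate, mean of two experiments. Ratio = IC50 BuChE / IC50 AChE.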

Acetylcholinesterase [1] = target: T1, Acetylcholinesterase (Homo sapiens, UniProt P22303); assay: Inhibition of human recombinant AChE preincubated for 20 mins before substrate addition by Ellman's method
[2] = Inhibition of amyloid beta (1-42) self-aggregation at 10 uM after 24 hrs by thioflavin T-based fluorometric assay
How it was run: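 Abeta42 from stable 500 µM stock, incubated at final 50 µM in 10 mM phosphate buffer pH 8.0 with 10 mM NaCl, 30 °C for 24 h, with or without compound at 10 µM. Diluted into 50 mM glycine–NaOH pH 8.5 with 1.5 µM thioflavin T. Fluorescence read by 300 s scan at ex 446/em 490 nm, plateau values averaged after ThT background subtraction. % inhibition taken from ± inhibitor intensity ratio.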

Acetylcholinesterase [3] = target: T1, Acetylcholinesterase; assay: Inhibition of human recombinant AChE-induced amyloid beta (1-40) aggregation at 100 uM by thioflavin T fluorescence assay
How it was run: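 Abeta40, lyophilised from HFIP and dissolved in DMSO, held at final 230 µM. Co-incubated with human recombinant AChE at final 2.30 µM (Abeta:AChE 100:1), with or without inhibitor at final 100 µM. Incubation 24 h at room temperature in 0.215 M sodium phosphate pH 8.0, run in duplicate. ThT read in glycine–NaOH pH 8.5 at ex 446/em 490 nm, subtracting ThT and AChE background. % inhibition = 100 − (IFi/IFo × 100).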

Acetylcholinesterase [4] = target: T1, Acetylcholinesterase; assay: Inhibition of human recombinant AChE-mediated hydrolysis of acetylcholine by Lineweaver-Burke plot analysis
How it was run: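 Steady-state kinetics on human recombinant AChE with acetylthiocholine as substrate at low concentrations (0.60–0.06 mM) and inhibitor at increasing concentrations (range 0–50 nM). Initial velocities were plotted as 1/v versus 1/[ATCh]. Plots were fitted by weighted least squares, taking the variance of v as a constant percentage of v, to estimate the competitive inhibition constant Ki.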

T1 sequence (P22303 whole entry): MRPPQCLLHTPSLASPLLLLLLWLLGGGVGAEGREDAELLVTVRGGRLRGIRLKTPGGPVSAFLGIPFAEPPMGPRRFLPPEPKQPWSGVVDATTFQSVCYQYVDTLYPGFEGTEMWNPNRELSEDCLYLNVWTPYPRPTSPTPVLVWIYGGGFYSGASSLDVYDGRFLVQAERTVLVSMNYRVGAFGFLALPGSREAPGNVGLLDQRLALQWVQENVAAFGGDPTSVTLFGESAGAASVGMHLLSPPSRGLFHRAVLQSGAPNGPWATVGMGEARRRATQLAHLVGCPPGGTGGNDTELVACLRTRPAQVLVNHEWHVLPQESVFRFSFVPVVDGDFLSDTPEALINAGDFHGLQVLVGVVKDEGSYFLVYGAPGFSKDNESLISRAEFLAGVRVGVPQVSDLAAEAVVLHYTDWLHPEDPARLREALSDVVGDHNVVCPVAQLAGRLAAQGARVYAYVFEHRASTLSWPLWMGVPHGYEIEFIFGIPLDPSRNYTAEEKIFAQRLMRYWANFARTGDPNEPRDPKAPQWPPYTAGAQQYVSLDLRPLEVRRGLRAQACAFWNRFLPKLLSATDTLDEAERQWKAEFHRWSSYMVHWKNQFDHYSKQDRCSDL
Cholinesterase, sequence (P06276 whole entry): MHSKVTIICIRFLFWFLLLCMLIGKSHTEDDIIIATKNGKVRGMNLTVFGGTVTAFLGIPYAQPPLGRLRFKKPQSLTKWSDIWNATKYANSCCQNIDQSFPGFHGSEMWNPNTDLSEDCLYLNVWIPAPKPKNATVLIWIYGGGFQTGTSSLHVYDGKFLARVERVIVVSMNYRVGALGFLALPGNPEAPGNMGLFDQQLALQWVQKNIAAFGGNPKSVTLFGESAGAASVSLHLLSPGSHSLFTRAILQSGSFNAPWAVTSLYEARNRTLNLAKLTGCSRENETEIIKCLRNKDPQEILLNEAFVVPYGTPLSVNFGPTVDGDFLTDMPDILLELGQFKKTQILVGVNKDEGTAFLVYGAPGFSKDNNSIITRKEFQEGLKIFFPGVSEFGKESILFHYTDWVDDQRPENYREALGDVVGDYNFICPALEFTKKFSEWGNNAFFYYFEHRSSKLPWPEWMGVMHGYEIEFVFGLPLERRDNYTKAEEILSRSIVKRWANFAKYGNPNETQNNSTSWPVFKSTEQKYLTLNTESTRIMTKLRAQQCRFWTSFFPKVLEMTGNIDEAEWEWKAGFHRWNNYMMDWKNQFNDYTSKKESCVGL

Row | Compound | IC50 (Cholinesterase) [µM] | Ratio IC50 (Homo sapiens) | IC50 (Acetylcholinesterase [1]) [nM] | inhibition [2] [%] | inhibition (Acetylcholinesterase [3]) [%] | Ki (Acetylcholinesterase [4]) [nM]
1 | CCN(CC)CCOc1ccc2c(c1)C(=O)/C(=C/c1ccc(CN(C)Cc3ccccc3)cc1)C2 | 11.9 | 7.77 | 1530 |  |  | 
2 | COc1ccc2c(c1)C(=O)/C(=C/c1ccc(CN(C)Cc3ccccc3)cc1)CC2 | 135 | 25.1 | 5380 |  |  | 
3 | COc1ccc2c(c1)CC/C(=C\c1ccc(CN(C)Cc3ccccc3)cc1)C2=O | 90.3 | 820 | 110 |  |  | 
4 | CCN(CC)CCCCCCOc1ccc2c(c1)C(=O)/C(=C/c1ccc(CN(C)Cc3ccccc3)cc1)C2 | 20.5 | 53.9 | 380 |  |  | 
5 | CCN(CC)CCOc1ccc2c(c1)C/C(=C\c1ccc(CN(C)Cc3ccccc3)cc1)C2=O | 22.5 | 7.76 | 2900 |  |  | 
6 | COc1cc2cc(-c3ccc(CN(C)Cc4ccccc4)cc3)c(=O)oc2cc1OC |  | 1110 |  | < 5 |  | 
7 | CCN(CC)CCCCCCCOc1ccc2c(c1)C(=O)/C(=C/c1ccc(CN(C)Cc3ccccc3)cc1)C2 | 33 | 64.7 | 510 |  |  | 
8 | CCN(CC)CCCOc1ccc2c(c1)C/C(=C\c1ccc(CN(C)Cc3ccccc3)cc1)C2=O | 11.4 | 7.08 | 1610 |  |  | 
9 | COc1ccc2c(c1)C/C(=C\c1ccc(CN(C)Cc3ccccc3)cc1)C2=O | 21.1 | 0.73 | 28700 |  |  | 
10 | CN(Cc1ccccc1)Cc1ccc(/C=C2\Cc3ccccc3C2=O)cc1 | 29.9 | 2.55 | 11700 |  |  | 
11 | CCN(Cc1ccccc1)Cc1ccc(/C=C2\Cc3ccc(OC)cc3C2=O)cc1 | 98.1 | 19.9 | 4930 |  |  | 
12 | COc1ccc2c(c1)C(=O)/C(=C/c1ccc(CN(C)Cc3ccccc3)cc1)C2 | 7.93 | 12.6 | 630 | < 5 | < 5 | 
13 | CN(Cc1ccccc1)Cc1ccc(/C=C2\CCc3cc(OCCCCCN4CCCCC4)ccc3C2=O)cc1 | 5.01 | 96.3 | 52 | 26.9 | 48.3 | 61.1
14 | CN(Cc1ccccc1)Cc1ccc(/C=C2\Cc3ccc(OCCCCCN4CCCCC4)cc3C2=O)cc1 | 7.7 | 38.5 | 200 | 27.9 | 46.8 | 
15 | COc1cc2c(cc1OC)C(=O)/C(=C/c1ccc(CN(C)Cc3ccccc3)cc1)C2 | 144 | 126 | 1140 |  |  | 
16 | CCN(CC)CCCOc1ccc2c(c1)C(=O)/C(=C/c1ccc(CN(C)Cc3ccccc3)cc1)C2 | 11.9 | 9.01 | 1320 |  |  | 
17 | CN(Cc1ccccc1)Cc1ccc(/C=C2\Cc3ccc(OCCCCN4CCCCC4)cc3C2=O)cc1 | 10 | 55.5 | 180 |  |  | 
18 | COc1cc2c(cc1OC)C(=O)C(CC1CCN(Cc3ccccc3)CC1)C2 (stereo not given) |  |  |  | < 5 |  | 
19 | CCN(CC)CCCCOc1ccc2c(c1)C/C(=C\c1ccc(CN(C)Cc3ccccc3)cc1)C2=O | 22.9 | 5.8 | 3950 |  |  | 
20 | CCN(CC)CCCCCOc1ccc2c(c1)C(=O)/C(=C/c1ccc(CN(C)Cc3ccccc3)cc1)C2 | 2.7 | 14.2 | 190 | 27.7 | 29.7 | 
21 | CCN(CC)CCCCOc1ccc2c(c1)C(=O)/C(=C/c1ccc(CN(C)Cc3ccccc3)cc1)C2 | 3.52 | 3.95 | 890 |  |  | 
22 | CCN(CC)CCCCCOc1ccc2c(c1)CC/C(=C\c1ccc(CN(C)Cc3ccccc3)cc1)C2=O | 8.05 | 144 | 56 | 26.4 | 42.9 | 
23 | COc1cc2c(cc1OC)C(=O)/C(=C/c1ccc(CN(C)Cc3ccccc3)cc1)CC2 | 72.8 | 404 | 180 |  |  | 
24 | CN(Cc1ccccc1)Cc1ccc(/C=C2\Cc3ccc(OCCCCN4CCOCC4)cc3C2=O)cc1 | 99.8 | 112 | 890 |  |  | 

— ChEMBL document CHEMBL1157624, “Targeting Alzheimer's disease: Novel indanone hybrids bearing a pharmacophoric fragment of AP2238” (Bioorg Med Chem, 2010)
